Measured values as given in ChEMBL document CHEMBL4513216, “Probing the Open Global Health Chemical Diversity Library for Multistage-Active Starting Points for Next-Generation Antimalarials” (ACS Infect Dis, 2020).

Experiment: Toxicity liver stage against HepG2, at 10uM
Assay type: cell-based
Parameters: test concentration 10 uM, cell line HepG2-A16-CD81EGFP
Settings: human, HepG2-A16-CD81EGFP cells; read-out: INHIBITION
Method in brief: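 Uninfected HepG2-A16-CD81EGFP cells, 3 × 10^3 per well, 1536-well, plated on prespotted compound at 10 μM final, parasite-free screening media added to match infected plates; puromycin 10 μM positive, DMSO 0.5% negative; run in parallel with 48 h PbLuc assay at 37 °C, 5% CO2; viability by CellTiter-Glo luminescence, normalized to controls.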

SMILES	cytotoxicity at 10 µM [%]
CSCC(=O)NC1CCN(C(C)c2ccccc2)CC1 (stereo not drawn)	3.63
CCc1cnc(C)nc1NCC(O)CN1CCCCCC1 (stereo not drawn)	3.26
NCCC(Cc1ccccc1)c1ccco1 (stereo not drawn)	0.45
CCOCCSc1nnc(Cc2ccccc2F)o1	8.45
O=C(NCC1Cn2nnc(-c3ccncc3)c2CO1)c1ccc[nH]1 (stereo not drawn)	1.6
CN(Cc1cccc(F)c1)C(=O)CS(=O)(=O)Cc1ccc(Cl)c(Cl)c1	-4.67
Cc1cc(CNC(=O)c2cc(NC(=O)C(C)C)ccc2Cl)no1	13.6
Cc1nc(C)n(CC2CCCN2Cc2cc(-c3cccs3)on2)n1 (stereo not drawn)	-0.367
COC1CCCN(C(=O)NCc2ccc(C(=O)N(C)C(C)C)cc2)C1 (stereo not drawn)	-24.8
COc1cc(C)c(S(=O)(=O)NCc2cccnc2N(C)C)c(C)c1	12.2
CN(C)CCOCC1CN(C(=O)c2cccnc2)Cc2ccnn2C1 (stereo not drawn)	5.57
O=C(c1ccnnc1)N1C[C@@H]2C[C@@H](c3nc(C4CC4)cs3)O[C@@H]2C1	-124
CCn1ccnc1C1CCN(Cc2cccc(C)n2)CC1	-7.93
Cc1n[nH]c2c1C(c1cnn(C)c1)SCC(=O)N2 (stereo not drawn)	7.7
Cc1ccc(NC(=O)Cn2cc(I)cn2)cc1	9.06
CSC(C)(C)CNC(=O)NC1CCC1	-7.32
CCc1nc(CN2CCC(C(=O)N(C)C)CC2)cs1	3.05
Cc1noc(C)c1CC(=O)N1CCc2sccc2C1	-18.4
CS(=O)(=O)CCN(Cc1cccc(O)c1)C1CCC(O)CC1 (stereo not drawn)	5.38
Cn1c(CN2CCCC(N3CCNC3=O)C2)cc(=O)n(C)c1=O (stereo not drawn)	-5.6
COCCCNC(=O)CN1CCSC(c2ccccc2)C1 (stereo not drawn)	13.5
Cc1ncsc1C(=O)N1CCN(Cc2ccccc2)CC1C (stereo not drawn)	-161
CC(C)COC(=O)N1CCCN(C(C)c2nc(C(C)C)no2)CC1 (stereo not drawn)	6.85

SMILES	cytotoxicity at 10 µM [%]
CCc1nn(-c2cc(Oc3cc(C)ccc3C)nc(C)n2)c(N)c1C#N	58.4
COCC(=O)N1CC[C@@H](O)[C@@H]1Cc1ccccc1	-1.26
CCN1CCN(C2CCN(Cc3c(C)noc3C)CC2)C1=O	-7.85
COCc1ccc(C(=O)N2CCC(Oc3ccccc3)(C(=O)O)CC2)o1	0.871
N#CCCNC(=O)c1ccn(-c2ccc3ccccn23)n1	3.82
CC(C)(C)c1ccc(C2(C(=O)NCCS(N)(=O)=O)CC2)cc1	0.515
O=C(NCc1cc[nH]n1)NCC(O)COc1cccc(F)c1 (stereo not drawn)	10.3
O=C(NCCc1ccncc1)c1cccc(S(=O)(=O)NC2CC2)c1	-151
Cc1ncc(CN(C)CC(O)c2cccc(C(F)(F)F)c2)s1 (stereo not drawn)	1.86
OCCNc1cc(N2CCC(n3cc(C4CCCC4)nn3)CC2)ncn1	-9.72
O=C(C1CC1)N1CCC(Oc2ccccc2Cl)CC1	25.6
CCc1nc(CNc2ccc(F)c(F)c2)no1	5.49
CC(c1ccc(F)cc1)n1ccnc1-c1cc2n(n1)CCCNC2 (stereo not drawn)	2.36
FC(F)CN1CCOC(Cn2cccn2)C1 (stereo not drawn)	-9.94
CCC(=O)N1CCC2(COCc3c(C)nc(N(C)C)nc32)C1 (stereo not drawn)	-31.5
Cc1ccc(F)c2c1N(C(=O)Cc1c(C)nn(C)c1C)CCC2	12.7
CC(=O)c1nn(-c2ccccc2Cl)c(C)c1C(C)=O	6.33
O=C([C@H]1C[C@H]2OCC[C@H]2N(Cc2ccoc2)C1)N1CCCO1	-69.8
Cc1cncc(C(=O)N2Cc3ccccc3C3(CCN(C)CC3)C2)c1	4.37
CN(C)CC(=O)N1CCc2sc(C(=O)N3CCOCC3)cc21	-99.4
O=C(O)[C@H]1C[C@H](C(=O)NCc2ccncc2)CN(CCC(F)(F)F)C1	-142
CCC(=O)Nc1cccc(OCC(=O)N(C)CCCC2CCCO2)c1 (stereo not drawn)	-4.63
CN(CCC#N)C(=O)CN(C1CC1)C1CCc2ccccc21 (stereo not drawn)	-4.74

SMILES	cytotoxicity at 10 µM [%]
CN1CCc2nc(C3CCCN(C(=O)CC4CCCCC4)C3)ncc2C1 (stereo not drawn)	-8.36
CC(C)NC(=O)N1CCc2nc(C(=O)NCc3ccccc3)sc2CC1	4.17
CC(C)c1noc(C(C)N2CCN(Cc3cccc(C#N)c3)CC2)n1 (stereo not drawn)	-14.3
COc1cccc(O)c1CN1CCCC(Nc2cccc(F)c2)C1 (stereo not drawn)	-4.47
CCOc1ccc(S(=O)(=O)NCCCc2ccc(N(C)C)cc2)cc1C	0.279
O=C(NCc1cnn2ccccc12)NC1CCCC1	-2.91
Cc1nn(C)c2c(NCc3ccccn3)ncnc12	-5.2
CCOc1ccc(C#N)cc1NC(=O)N1CCOC(C(N)=O)C1 (stereo not drawn)	12.9
FC(F)(F)CCc1ncnn1-c1ccc2c(c1)OCO2	-3.55
N#CCCCS(=O)(=O)NC1(c2cccc(Cl)c2)CC1	-1.39
CC(=O)N1CCc2cc(Cl)cc(Cl)c2C1	11.2
COc1c(CNCc2nnc3n2CCCCC3)c(C)nn1C	9.03
CC(C)c1nc2c(n1C)CCN(Cc1nc(-c3ccoc3)no1)C2	-2.06
CC(C)c1cc2c(O)nc(CSCC(=O)O)nc2s1	-4.61
COCC(=O)NCC[C@H]1CC(C)(C)Oc2ccc(OC)cc21	-5.36
Cc1nc(C)c(C(=O)NCCNC(=O)Cc2ccccc2)s1	-7.89
CCOC(=O)N1CCN(C(=O)c2snnc2-c2ccccc2)CC1	0.847
O=C(NCC1CC1)[C@@H]1CCO[C@@H]2CCN(Cc3ccsc3)C[C@H]21	-76.5
O=C(c1ccco1)N1C[C@H]2CCCN(Cc3nccs3)[C@H]2C1	2.32
Cc1noc(C)c1CNC(=O)c1cn(CCC2CCCCN2)nn1 (stereo not drawn)	0.872
Cc1nnn2c1COC(CNCc1ccccn1)C2 (stereo not drawn)	0.903
COc1ccc(C)cc1CN(C)CC(N)=O	-0.691
CC(=O)N[C@@H]1Cc2ccccc2[C@H]1Nc1cc(C2CC2)ncn1	-45.2

SMILES	cytotoxicity at 10 µM [%]
CN1CCN(Cc2cn3c(n2)CN(Cc2ccncc2)CC3)CC1	-94.8
c1cc2ccc(N3CCN(Cc4ccc5c(c4)OCO5)CC3)nc2[nH]1	-6.07
O=C(c1cccnc1)N1CCCC1C1CCN(Cc2ccccc2)CC1 (stereo not drawn)	-3.24
c1cnc(NC[C@H]2OC[C@@H]3CCN(Cc4ccsc4)C[C@@H]32)nc1	-2.01
Cc1c(Cl)c(C(=O)N2CC[C@H](N3CCOCC3)[C@H](CCCO)C2)nn1C	-148
O=C(Cn1ccc2ccc(F)cc21)NCc1ccc(C(=O)O)cc1	6.86
COc1ncccc1CNCc1c(C)nn(C)c1N(C)C	-7.62
O=c1[nH]c2c(-c3ccccn3)nsc2c(=O)n1CC1CCCO1 (stereo not drawn)	9.26
CC(C)COCCC(=O)Nc1ccc2oc(=O)n(CCN(C)C)c2c1	-7.59
O=C(c1cccnc1)N1CCN(c2ccc(-n3cccc3)nn2)CC1	-9.73
O=C1CC(c2cccnc2)c2c(c(C(=O)O)cn2-c2ccccc2F)N1 (stereo not drawn)	1.85
CC(C)CC(=O)N1CCC2(CC1)OCCO2	4.37
N#Cc1ccc(OC2CCN(C(=O)Cc3cccs3)CC2)nc1	1.96
CCN(Cc1cccc(-c2ccncc2)c1)S(C)(=O)=O	-14
O=C(c1ccco1)N1CCO[C@@H]2CN(Cc3nccs3)CC[C@@H]2C1	-111
CCS(=O)(=O)N1CCC2(CN(c3ccsc3)C(=O)CN2C)C1 (stereo not drawn)	7.31
CCc1ncc(C(=O)N2CC[C@H]3CC[C@@H](C2)N3C)cn1	-7.09
CC1CCc2nc(O)c(C(=O)NCCN(C)C)cc2C1 (stereo not drawn)	-13.8
NC(=O)CN1CCC(NC(=O)Nc2nccs2)CC1	-5.9
CC(O)CN1CCN(C(=O)c2ccc(N(C)C)nn2)CC1 (stereo not drawn)	-13.4
Cc1cc(C2CCN(C(=O)c3cnn(C)c3)CC2)ccn1	-17.8
O=C(c1cccc(CO)n1)N1CCCC1c1nc2cc(F)ccc2[nH]1 (stereo not drawn)	-1.26
Cn1ccnc1-c1nc2cc(S(=O)(=O)N3CCCC3)ccc2n1C	5.05

SMILES	cytotoxicity at 10 µM [%]
COc1ccccc1OCCCc1cc(C#N)ccn1	-11.5
Cc1cc(C)n(C2CCCN(C(=O)c3cc(C(N)=O)cs3)C2)n1 (stereo not drawn)	-11.4
Cc1cc(C)n(CCNCc2cc(-c3ccc(Cl)cc3)c[nH]c2=O)n1	-2.38
CC(=O)N1CCn2c(-c3cccc(F)c3)cnc2C12CCNCC2	4.98
CCOCC1CN(CC2CC2)Cc2nn(C)cc21 (stereo not drawn)	-76
CCOCc1cnc2n1CCN(C(=O)C1=CCCC1)C2C (stereo not drawn)	-2.42
COCCN1CCO[C@H]2[C@H](OCc3cccc(C)n3)CC[C@@H]21	-1.01
Cc1csc(CNC(=O)NCc2ccc3c(c2)OCCO3)n1	-5.52
CC(c1nc(C(C)(C)C)no1)N1CCN(CC(=O)N2CCOCC2)CC1 (stereo not drawn)	-2.67
CC(=O)Nc1ccc(CNC(=O)CNCc2nnc(C)o2)cc1	10.7
Cc1cccc(CNc2nnc(C(C)C)o2)c1	12.2
O=C(CCc1nc(Cl)n[nH]1)N1C[C@H](CO)C[C@H](CN2CCCC2)C1	0.77
CCN(CC)C(=O)[C@@H]1C[C@H](N)CN1c1noc(-c2ccccc2)n1	-49.8
Cn1cnnc1C1CCCN(C(=O)c2cc(C3CC3)on2)C1 (stereo not drawn)	5.14
c1ccc(CNC[C@H]2Cn3ccnc3CO2)cc1	-5.25
COc1ccc2c(c1)CCCC2CC(=O)O (stereo not drawn)	-2.74
Cc1c[nH]c(CN2CCCCC2CCN(C)C)c(C)c1=O (stereo not drawn)	-2.97
Cc1cnn(CC(C)NCc2cc(=O)n3ccccc3n2)c1 (stereo not drawn)	-5.3
CN1CCC(N(CCc2ccccc2)C(=O)COCC2CCCO2)CC1 (stereo not drawn)	-148
O=C(c1cc(C2CCCCN2C(=O)C2CCC2)n[nH]1)N1CCOCC1 (stereo not drawn)	-14
CNc1cc(C)nc(N2CCC3(CC2)[C@H](O)C[C@@H]3OCCO)n1	-1.82
